Fewer inactive variants are shown than the library holds.
B1: tRNA (parent)
chain: GUUCCGUUGGCGUAAUGGUAACGCGUCUCCCUCCUAAGGAGAAGACUGCGGGUUCGAGUCCCGUACGGAACG

Variants of: B1
Test: yeast fitness relative to wild type (ratio to wild type); higher = fitter; tRNA-Arg(CCU), competitive growth, 37 C, YPD
In short: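 The tRNA-Arg(CCU) gene variants were made by chemical synthesis with a 3% per-site mutation rate at 69 sites and inserted at the native genomic locus of Saccharomyces cerevisiae. After pooling, the strains were competed in YPD at 37°C for 24 hours in six parallel replicates. Gene amplicons from the start population and each end population were read by 100-nucleotide paired-end sequencing, and Darwinian fitness relative to wild type was taken from genotype frequency changes. Genotypes needed ≥ 100 starting reads, and estimates < 0.5 were set to 0.5.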

Variant | yeast fitness
U3G G17C C61A | 0.61
U7G A57G C60U | 0.62
A20C C60G | 0.591
C27G C46G U53G G58C G68A | ≤ 0.5
A36G U47A A69C | 0.68
C33U G51C | ≤ 0.5
C4U C24A C55A C62U A65C | ≤ 0.5
U13A G18C U26A | ≤ 0.5
C11G U28A C31G G38A C49A A69G | 0.559
U28A C31G U35A U47A U54A | ≤ 0.5
C11G C34A | 0.585
C5U G6A C31G G50C U54C | ≤ 0.5
A20C U35G C46U G67U | ≤ 0.5
C5A A20U A70G | ≤ 0.5
U28A A40G G51C U54A G58C | 0.582
U26C A36C A65U G68A | ≤ 0.5
U2C C11A U32C | ≤ 0.5
C11G C34A A36U C60A | ≤ 0.5
U3G G10C C46U G48A | ≤ 0.5
U3A C34G A45G | 0.537
A15G G18A G38C | ≤ 0.5
G25C C31G A42G U54G | ≤ 0.5
G23A C27A | 0.821
A21G G23A A57U A70U | ≤ 0.5

Variant | yeast fitness
A37G U59C | 0.741
G10U G17A C24A C62U C66U | ≤ 0.5
C11U C22U A57U A70C | ≤ 0.5
A37G G51C C62G C66U | ≤ 0.5
U13A U54A A69U | 0.529
U2G G9C C60A | ≤ 0.5
U7A U8C G23A G56C C66G | 0.677
C4U G10A C24U A69C | 0.769
C5U G25A | 0.891
C4U U28G C49A C62G | ≤ 0.5
A15G C31A C66G G68C | 0.563
A21U G23C C24U | 0.658
C5A A36G | 0.886
C5A G10C G12A G23A U64A | ≤ 0.5
U13C A14G G56C | ≤ 0.5
C5U U35C A36U G38A C46A U54C G68C | ≤ 0.5
G48A C66U A69C | 0.719
A14C U19C A43C G44C G48A U59A C62U U64A | ≤ 0.5
C30U C61U G63C | ≤ 0.5
G48A C55A G58C | 0.516
C11A C31U C62U | 0.544
G18A U32A U53C | ≤ 0.5
C11U C55G A69C | 0.509
C24G C33U C62A A70G | ≤ 0.5

Variant | yeast fitness
C11A G12A G48A G50A | ≤ 0.5
C22G G68C | 0.696
A14C C30G G68U | 0.567
C29G U32G G38A U53C | 0.566
U3C C5G | 0.761
G9A U28A C62U G68A | ≤ 0.5
C24A A37C G38A A65G C66U | ≤ 0.5
U7A U19A A20C A40G A69U | 0.503
G12C C30G A45U A69U | ≤ 0.5
G6A C24U C61G C66U A69U | 0.568
G39C C60A | 0.587
C55U G58C A69U | 0.537
C33U U64G A70C | 0.555
U3A C24U | 0.765
A45G A57G G63A | ≤ 0.5
U16G G39A A45C C61A | 0.617
U35G G58A | 0.675
C31A A43C C62U | 0.998
G6A C62U G67C | ≤ 0.5
C22G C27G C29G C34A A43U U54C A65U | ≤ 0.5
U16C C22G A43U | 0.692
C27G A36U A69C | ≤ 0.5
U2C U47C | 0.977
A42C A43G C55G G68C | ≤ 0.5

Variant | yeast fitness
A14C U26A C34U G50U C55G | ≤ 0.5
C5U G68U | 0.88
G12A U13G G23C C24G C29G A36C | ≤ 0.5
G18A C27G | ≤ 0.5
A36C A69C | 0.644
C22G C31A A43G | ≤ 0.5
A15G C49A A69U | 0.579
U28A A42C C49G C62U | 0.585
U2C C27A | 0.749
U2C A15G A69C | 0.691
C5G A45C | 0.85
C5G G10C C30U G39C C55G | ≤ 0.5
G23A A37C C49U C62U A70G | ≤ 0.5
G56C C66A | 0.567
U3C A21G C33G C34G | ≤ 0.5
G44C A57U U64A G68C | ≤ 0.5
G50A G67C | 0.743
U2C A20G C27G A37C G38C A43G C55A | ≤ 0.5
C34A G51A G67A | ≤ 0.5
C33U U64A | 0.677
U3C U19A A69U | 0.865
C31A G51C C60U G67A | ≤ 0.5
C29A C33G C61U | 0.619
C4G U7G G10C G38C C49G A69C | ≤ 0.5

Variant | yeast fitness
C11G A20C A43G U59C | ≤ 0.5
C5G C31G C46A G63C A65U | ≤ 0.5
C11A C31U C34U G58C C60U C62U G63C | ≤ 0.5
G23A G38A A69C | ≤ 0.5
C22U C29G C34G A42U U54C G56A | ≤ 0.5
G51C G63A | 0.611
U3C U8C A45U | 0.721
A21U C34G G39A A57G C61U | ≤ 0.5
A42C G68C | 0.657
U16C A57C | 0.674
A42U A57G C62A U64G C66G | ≤ 0.5
C24G C33U A37U C55A G68C | ≤ 0.5
U28A G48A G58C C66G | ≤ 0.5
G25C A42G A45C U47C C62U | ≤ 0.5
A20C U47C | 0.925
U3C G6A G18C C30U C31U G48A C55G G67A | ≤ 0.5
U2G G9A G41A | ≤ 0.5
A21G C34G C61U | 0.722
U7A U8A G25A C62G | ≤ 0.5
G25C C30U U54C | ≤ 0.5
G6C G10C | 0.649
C4A C33A G39C G51C C62U A69C | ≤ 0.5
C60U A69U | 0.771
U2G G67C | 0.759

Variant | yeast fitness
C30U U32C | 0.924
G25C C34U A45C | 0.54
U7C G12A C31U U47C | ≤ 0.5
C4U U13A A14U U32A G58C | ≤ 0.5
G39C G44C | 0.749
U2G U7C | 0.772
C22U C24A A43C C55U | ≤ 0.5
G6A A36U | 0.604
C5G G9C G56C | ≤ 0.5
U8A G50A A69U | 0.589
U2A A20C A69C | 0.78
U16C C31U | 0.953
G44A G67A | 0.887
U8G A57G C60A | ≤ 0.5
C4U A21G G52A G63A | ≤ 0.5
C11U A15C A40U | 0.543
U28C A42C U54G | ≤ 0.5
A21U C27G C33G C60G | 0.52
G17A A21G G23A C27G A37U G44A C49U | ≤ 0.5
C5G A69G | 0.902
U7A C22U U54C C66U G68C A69U | 0.567
A20U A45G | 0.843
U28A C34G G39C A57G C66U | ≤ 0.5
U13A C46A G48C | 1.08

Variant | yeast fitness
C31U C62A | 0.776
A43C U53C C66U A70C | ≤ 0.5
A20U U47C C60G A65U A70G | 0.573
C4A G12A C34G C66U | ≤ 0.5
G9A C22A U47G C55A | ≤ 0.5
U3C U54A | 0.676
G10A A36C A42U | 0.557
C49U G52C | 0.547
U47C G58A | 0.986
U8A U28A C33A A36U A57G | ≤ 0.5
U3G G12A | 0.682
G12C G25A A43C | 0.639
G17C U26A A69C | ≤ 0.5
G6C U26C U64A | ≤ 0.5
U2C A40G U59C | 0.587
U13C A37G | 0.694
U53G C66A | ≤ 0.5
U8G C49G A57U | ≤ 0.5
C5G U7C U54A G63A | ≤ 0.5
G25C A42G | 0.911
C5A A45G | 0.937
A15G C31A | 0.623
C11G C22U U53C | ≤ 0.5

Reference: the RNAGym collection of RNA variant scans (doi:10.1126/science.aae0568)
